MEKK2wt PB1 HTS: raises or lowers MEK5 binding to wildtype human MEKK2 PB1 domain. binding response (% of control), % at 10 µM. Q9Y2U5. AID 1531. 290,000 compounds, 1.1% hits. bead flow cytometry, Alexa488-MEK5 binding to MEKK2 WT; actives lie on both sides; in the data active = binding response below about 67% or above about 130%
UCH37 inh: human UCH37 deubiquitinating enzyme inhibition. Q9Y5K5. purified proteasome/UCH37, Ub-AMC cleavage fluorescence. inhibition, % (test concentration not listed). 330,000 compounds, 0.33% hits;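 active = mean inhibition over replicate wells above about 20%, limit read from the data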;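 note: 0% = compound-free wells with enzyme and 100% = wells lacking proteasome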
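Material: Human UCH37 enzyme supplied as purified proteasome complex | Schedule: 30 min preincubation with enzyme, 25 min cleavage at room temperature | Detection: AMC fluorescence 355/460 nm | Measure: % inhibition of Ub-AMC cleavage fluorescence | Controls: Wells without proteasome as full block, compound-free enzyme plus substrate as uninhibited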
Apaf-1 inh: inhibitors of human Apaf-1 apoptosome. inhibition, % at 20 µM. reconstituted apoptosome caspase-3 activity, DEVD-Rh110 fluorescence. AID 489030. 330,000 compounds, 0.71% hits; active = inhibition of at least 40% at 20 µM;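 note: plate controls were DMSO wells for no effect and DEVD-CHO caspase inhibitor wells for full effect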
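System: Apoptosome proteins | Medium: Hepes pH 7.5 with detergent and BSA | Also added: Cytochrome c trigger plus (Z-DEVD)2-Rh110 caspase-3 substrate | Incubation: 30 min compound preincubation, 50 min activation, room temperature | Detection: Rhodamine 110 fluorescence at Ex 480/Em 540 nm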
MEKK2 mut-MEK5: signal of MEK5 binding to mutant human MEKK2 PB1 domain; bead flow cytometry, Alexa488-MEK5 binding to MEKK2 mutant; 290,000 compounds, 0.35% hits; AID 1530; percent response, % at 10 µM; in the data active = percent response above about 24%, passing the limit was not always enough
UBC13 inh: human UBC13 polyubiquitination inhibition | UBC13 polyubiquitin chain formation, TR-FRET | AID 485273 | 330,000 compounds, 0.47% hits | inhibition, % at 20 µM; in the data active = inhibition above about 45%, passing the limit was not always enough
MEKK3 PB1 HTS: MEKK3-MEK5 PB1 interaction, increase or decrease | Q99759 | bead-based flow cytometry, Alexa488-MEK5 binding to MEKK3; actives lie on both sides; 0 = blocked by unlabeled MEK5, 100 = vehicle | binding response (% of control), % at 10 µM | 290,000 compounds, 1.4% hits | AID 1529;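 active = binding response more than 3 SD above or below the average of its plate-row segment, actives on both sides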;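 note: Alexa488 bead fluorescence after subtracting the streptavidin-only scavenger bead signal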
Numbers without * were called inactive; ? = inconclusive; . = no result shown; [ ] = dose if it differs, or a comment. Hits are enriched below; roughly 3% of the tested compounds scored in any of these assays.

SMILES	MEKK2wt PB1 HTS	UCH37 inh	Apaf-1 inh	MEKK2 mut-MEK5	UBC13 inh	MEKK3 PB1 HTS
COC(=O)CN1C(=S)N(c2ccc(F)cc2)C(=O)C1CC(=O)Nc1ccc(OC)cc1 (centres undefined)	97	1	6	-2	6	96
c1cncc(-c2cn(C[C@H]3CC[C@@H]([C@@H]4CC[C@H](Cn5cc(-c6cccnc6)nn5)O4)O3)nn2)c1	109	25*	1	9	-4	106
CC(=O)OC1=C(O)C(=O)c2ccccc2C1=O	100	.	59*	1	-120	101
O=C1c2ccccc2C(=O)c2c1ccc1c(=O)n(C3CCCCC3)[nH]c21	128	7	2	24	-131	119
C/C(CC(=O)N1CCN(C=O)CC1)=N\NC(=O)c1cccc([N+](=O)[O-])c1	15*	.	-23	5	6	108
COCCCNC(=S)NNC(=O)c1ccccc1Br	105	2	-7	2	-5	101
COc1ccc2c(CCNC(=O)c3ccc([N+](=O)[O-])cc3)c[nH]c2c1	102	27*	-12	3	14	100
CC(C)=C(C#N)c1nc2ccccc2s1	102	6	-9	2	6	100
CCc1sc(C(=O)Nc2cc(Cl)ccc2N2CCCCC2)cc1C	111	-4	16	7	11	106
COc1cc(O)c(CCO)c2c1C(=O)C[C@@H](C)O2	-9.0*	-4	0	-16	-8	87
COc1ccc2sc(/C=C/c3ccccc3O)[n+](C)c2c1	4.0*	14	.	19	.	94
CC(=NNc1ncc(Br)cn1)c1ccc(Br)cc1	.	4	.	.	.	.
COc1ccc(C(=O)NN=Cc2cccnc2)cc1	.	4	.	.	.	.
CCO/C=C1/C(=O)N(Cc2ccccc2)C(=O)c2ccccc21	101	-10	62*	0	-19	101
CC1=C(N2CCCCC2)CCC1=O	103	33*	2	5	3	102
CC1(C)CNc2cc([N+](=O)[O-])ccc2S1	96	26*	8	-4	-39	100
Cc1ccc(C(C)C)cc1NC(=O)Nc1ccc([N+](=O)[O-])cc1	157*	.	14	25*	-6	112
Cc1ccccc1NC(=S)C1=C(O)c2sccc2N(C)S1(=O)=O	104	23*	3	2	2	100
CCC1CCCCN1CCCNC(=O)c1ccc2c(c1)c(C)c(C)n2C (centres undefined)	158*	2	25	21	8	99
CCc1nnc(NC(=O)c2sc3nc4c(cc3c2N)CCCCC4)s1	106	-162	5	2	22	139*
Cc1cc(C)c2c(CC(=O)O)coc2c1	99	29*	0	2	0	97
CN1c2ccsc2C(O)=C(C(=S)Nc2ccccc2)S1(=O)=O	102	21*	9	3	-1	102
Cc1cc(C)cc(NC(=O)C2(c3ccccc3)CC2(Cl)Cl)c1 (centres undefined)	105	1	22	0	-11	100
Cc1cc(/C=N/n2cnnc2)c(C)n1-c1ccc(Cl)cc1	103	.	2	-1	5	101
O=C(O)c1cc(O)c2c(c1)[C@@H]([C@H]1c3cc(C(=O)O)cc(O)c3C(=O)c3c(O[C@@H]4O[C@H](CO)[C@@H](O)[C@H](O)[C@H]4O)cccc31)c1cccc(O[C@@H]3O[C@H](CO)[C@@H](O)[C@H](O)[C@H]3O)c1C2=O	.	3	99*	.	?	.
SMILES	MEKK2wt PB1 HTS	UCH37 inh	Apaf-1 inh	MEKK2 mut-MEK5	UBC13 inh	MEKK3 PB1 HTS
CN1CCN(CC(=O)N2c3ccccc3C(C)(c3ccccc3)CC2(C)C)CC1 (centres undefined)	119	1	13	15	5	109
O=C(O)/C=C/C(=O)O	.	1	-11	.	0	.
CCc1ccc2nc(NC(=O)c3ccc(N4C(=O)CCC4=O)cc3)sc2c1	104	-4	11	2	6	104
COc1cc(/C=C2\SC(=S)N(Nc3ccccc3)C2=O)cc(OC)c1OC	76	5	15	-16	-8	99
COc1cccc(CNC(=O)CCS(=O)(=O)c2ccc3c(c2)NC(=O)CS3)c1	103	5	-11	2	1	102
Cc1cc(C(=S)N2CCOCC2)c(C)n1-c1ccc(Cl)cc1	101	4	25	-1	6	113
Cc1cc(Br)ccc1SCC(=O)NCC(c1ccco1)N1CCCCC1 (centres undefined)	.	0	18	.	-1	.
CCC1CCCCN1CCCNC(=O)c1ccc2c(c1)c(C)c(C)n2CC (centres undefined)	50*	-2	8	20	18	101
O=C1C2=C(c3ccccc31)[N+](=O)C1CCCCC1N2[O-] (centres undefined)	98	27*	54*	9	-34	100
CCOc1ccccc1NC(=O)C1CCCN1C(=O)OCc1ccccc1 (centres undefined)	110	1	3	8	16	109
COc1cc(CCC(=O)Nc2ccc(Cl)c(C(F)(F)F)c2)cc(OC)c1OC	96	2	8	-1	12	95
COc1ccc(N)c2c1C(=O)c1ccccc1C2=O	106	6	.	3	.	106
Cc1ccc(C)n1Cc1ccc(C(=O)O)cc1	96	30*	-9	-4	28	97
O=C(NCc1ccco1)c1ccc(Cn2c(=O)c3ccccc3n(Cc3cccc(F)c3)c2=O)cc1	89	4	20	1	-6	105
C#CCOCCOCCOCCNc1nc(N2CCN(C(=O)Cn3cc(CC(C)O)nn3)CC2)nc(N2CCN(C(=O)[C@H](CCCCN)n3cc(CCC(=O)O)nn3)CC2)n1 (some centres undefined)	96	0	5	3	-3	108
O=C(c1cccc(S(=O)(=O)N2CCN(c3ccc(F)cc3)CC2)c1)N1CCCCCCC1	.	1	42*	.	28	.
Clc1ccc2c(N/N=C/c3ccccc3Br)ccnc2c1	85	.	1	-2	5	70*[inhibitor]
O=c1c(=NNc2ccccc2Cl)c(=O)c2ccccc12	88	7	.	-12	.	77*[inhibitor]
CC12CCC(C(=O)N3CCOCC3)([C@H](Br)C1=O)C2(C)C (some centres undefined)	101	2	-13	0	8	99
COc1cc(OC)c2c(-c3ccccc3)cc(=O)oc2c1C(CC(=O)N1CCCC1)c1ccc2c(c1)OCO2 (centres undefined)	112	-1	33	5	-2	109
COc1ccc(C(=O)CN2C(=O)NC3(CCCc4ccccc43)C2=O)cc1 (centres undefined)	.	5	10	.	-8	.
COc1ccccc1CCc1nnc(CCC(=O)NC(C)Cc2cccc(C)n2)o1 (centres undefined)	104	4	-9	2	-9	101
CC(C)(C)C(=O)OCCn1c(=O)c2cc3c(=O)n(CCOC(=O)C(C)(C)C)c(=O)c3cc2c1=O	2.0*[inhibitor]	3	15	-16	-4	2.0*[inhibitor]
CC1CC(C)CN(C(=O)C(C)N2CCN(S(=O)(=O)c3ccccc3F)CC2)C1 (centres undefined)	.	2	4	.	-2	.
COc1ccc(-c2nc(N)n(C(=O)c3ccc(C)cc3)n2)cc1	103	2	-7	-1	9	104
CCC(=O)OCCNc1cc(Sc2nc3ccccc3s2)c2nonc2c1[N+](=O)[O-]	77	13	46*	-11	-34	76

Compound activity as filed in PubChem BioAssay.
